According to PubChem BioAssay:
Active and inactive are the calls of the source.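 The calls were made as follows, unless noted: active = viability at or under a set limit in both replicates, limit being median viability minus 3 SD (cut at about 48% in these data, passing the limit was not always enough); inconclusive = at or under the limit in just one replicate; inactive = at or above the limit in both replicates.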

Experiments:
[1] = Her2 expression decrease, cell viability multiplex – SKBR3 breast tumor cells, AlphaScreen, ATP viability, primary screen (AID 461;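 active = Her2 level under about 52% in both replicate screens, with viability over 70% of control, limit read from the data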;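 as to Her2 level: lower value means less Her2 protein in the cells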;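 as to viability: percent of carrier control wells set as 100% viability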); settings: SKBR3 Her2 protein level, 18-24 h, measured here: SKBR3 viability, ATP luminescence, at 10 µM
[2] = target: Receptor tyrosine-protein kinase erbB-2 (Homo sapiens) (UniProt P04626); test: as above; settings: 18-24 h, at 10 µM, stronger effect = lower value
[3] = reduced viability of SK-BR-3 breast cancer cells – cell-based, 24 h, human, pilot screen (AID 572;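 active = viability at or below 10% of carrier control in both of two separate runs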;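 also: compound exposure lasted between 18 and 24 h rather than exactly 24 h; 100% = carrier-treated control wells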); settings: SK-BR-3 viability, CellTiter-Glo luminescence, at 10 µM, stronger effect = lower value
[4] = HUVEC growth inhibition – cell-based, human, primary screen (AID 575;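 active = viability at or below 30% in both replicate assays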;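 also: 100% = median of untreated cell wells with 0.1% DMSO on each plate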); settings: HUVEC proliferation, CellTiter-Glo luminescence, 72 h; at 10 µM; stronger effect = lower value
Procedure, shortened: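 Material: primary human umbilical vein endothelial cells / Schedule: 72 h exposure, 37 °C, 5% CO2, 30 min RT equilibration / Signal: ATP-based CellTiter-Glo luminescent read / Read-out basis: percent of median DMSO-control luminescence / Control set: 32 DMSO-only cell-control wells (high), 32 MePR drug-control wells (low) per plate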

[5] = H69AR cell proliferation blockers – human, duplicate replicates, primary screen (AID 580); settings: H69AR lung tumor cells viability, ATP luminescence, 72 h; at 10 µM; stronger effect = lower value;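 also: 100% = mean luminescence of untreated wells and 0% = no signal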
[6] = MRP1 drug-resistance reversers in H69AR cells – cell-based, doxorubicin co-treatment, pilot screen (AID 601;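 active = viability loss from added drug above about 55%, and viability with drug at most 40%, in both replicates, limit read from the data, passing the limit was not always enough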); settings: CellTiter-Glo, 72 h, at 10 µM; for differential viability (reversal): stronger effect = higher value
[7] = yeast transport mutant growth inhibition pilot in 384-well plates, post-Golgi transport modulator project (AID 636; in the data active = inhibition above about 31%); settings: absorbance 615 nm, about 18 h, stronger effect = higher value
[8] = growth suppression of yeast trafficking mutant, preliminary HTS, modulators of trafficking downstream of Golgi apparatus project, 1536-format plate, OD 615 nm (AID 637; in the data active = inhibition above about 30%); settings: yeast transport mutant growth, absorbance 615 nm, 18 h; stronger effect = higher value
[9] = H69AR cells + 2 uM doxorubicin, measured here: viability with 2 uM doxorubicin, stronger effect = lower value
[10] = H69AR cells, compound alone cytotoxicity

Sequence of Receptor tyrosine-protein kinase erbB-2 (Homo sapiens) (P04626 whole entry, looked up): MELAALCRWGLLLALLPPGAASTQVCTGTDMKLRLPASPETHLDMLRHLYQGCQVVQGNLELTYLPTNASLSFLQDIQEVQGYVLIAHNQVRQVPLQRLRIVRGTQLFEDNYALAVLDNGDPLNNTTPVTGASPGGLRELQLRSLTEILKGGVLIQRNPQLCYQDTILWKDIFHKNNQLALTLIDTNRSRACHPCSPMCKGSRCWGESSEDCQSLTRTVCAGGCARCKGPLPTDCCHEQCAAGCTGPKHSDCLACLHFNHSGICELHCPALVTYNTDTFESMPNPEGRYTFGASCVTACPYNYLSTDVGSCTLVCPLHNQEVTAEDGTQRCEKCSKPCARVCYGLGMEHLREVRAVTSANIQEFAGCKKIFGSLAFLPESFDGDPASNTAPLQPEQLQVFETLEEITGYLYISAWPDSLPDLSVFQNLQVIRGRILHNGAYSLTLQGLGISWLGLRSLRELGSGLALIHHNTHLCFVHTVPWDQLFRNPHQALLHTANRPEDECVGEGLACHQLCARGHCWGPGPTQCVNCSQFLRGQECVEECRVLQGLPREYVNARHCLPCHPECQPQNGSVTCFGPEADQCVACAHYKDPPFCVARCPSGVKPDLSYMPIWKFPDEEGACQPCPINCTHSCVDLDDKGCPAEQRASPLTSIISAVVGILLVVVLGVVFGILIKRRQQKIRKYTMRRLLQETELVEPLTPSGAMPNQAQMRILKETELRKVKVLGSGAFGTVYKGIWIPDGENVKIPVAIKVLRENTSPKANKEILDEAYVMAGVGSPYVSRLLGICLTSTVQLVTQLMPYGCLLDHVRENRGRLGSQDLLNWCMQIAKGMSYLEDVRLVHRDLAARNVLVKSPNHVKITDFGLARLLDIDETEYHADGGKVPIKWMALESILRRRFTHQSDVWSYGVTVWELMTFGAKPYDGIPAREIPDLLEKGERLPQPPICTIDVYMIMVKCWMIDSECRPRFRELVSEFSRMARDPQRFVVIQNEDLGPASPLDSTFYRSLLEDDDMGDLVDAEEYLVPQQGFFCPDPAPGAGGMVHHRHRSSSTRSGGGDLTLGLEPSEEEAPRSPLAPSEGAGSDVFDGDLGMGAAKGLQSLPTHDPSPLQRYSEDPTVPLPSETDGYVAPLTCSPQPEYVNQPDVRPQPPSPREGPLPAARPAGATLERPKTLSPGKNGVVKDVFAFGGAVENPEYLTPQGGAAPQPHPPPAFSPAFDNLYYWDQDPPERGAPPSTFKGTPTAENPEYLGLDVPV

SMILES | viability [1] [%] | Her2 level [2] | viability [3] | viability [4] | viability [5] | differential viability (reversal) ([6]; H69AR cells + 2 uM doxorubicin) | viability [6, 9] [%] | viability [6, 10] [%] | inhibition [7] | inhibition [8]
CCOc1ccc(OCC)c(NC(=O)CN2CCN(C(=O)c3ccco3)CC2)c1 | 75 | 103% (inactive) | 75% (inactive) | 82.4% (inactive) | 68.8% (inactive) | 38.1% (inactive) | 30.6 | 68.8 | 4.81% (inactive) | -7.3% (inactive)
CC1CCC2C(C1)c1sc(=O)[nH]c1SC2(C)C (stereo not given) | 85 | 111% (inactive) | 85% (inactive) | 60.5% (inactive) | 106% (inactive) | 2.79% (inactive) | 103 | 106 | 0.9% (inactive) | 13.2% (inactive)
O=S(=O)(c1ccc(Br)s1)N1CCCCC1 | 96.5 | 97.5% (inactive) | 96.5% (inactive) | 89.5% (inactive) | 94% (inactive) | 2.88% (inactive) | 91.1 | 94 | -1.32% (inactive) | -2.13% (inactive)
COCCCN1C(=O)C(O)=C(C(=O)c2ccco2)C1c1ccc(Br)cc1 (stereo not given) | 102 | 89.5% (inactive) | 102% (inactive) | 99.5% (inactive) | 97.6% (inactive) | 10.2% (inactive) | 87.4 | 97.6 | -6.13% (inactive) | 0.81% (inactive)
Cc1cc(C(=O)CSc2nc3ccccc3[nH]2)c(C)n1C | 100 | 86% (inactive) | 100% (inactive) | 120% (inactive) | 94.4% (inactive) | 12.8% (inactive) | 81.6 | 94.4 | -4.93% (inactive) | -8.36% (inactive)
O=C(Nc1ccc2c(c1)OCO2)c1nn(-c2ccccc2)c(=O)c2ccccc12 | 108 | 81% (inactive) | 108% (inactive) | 72.8% (inactive) | 74.7% (inactive) | -4.67% (inactive) | 79.4 | 74.7 | -1.43% (inactive) | 1.75% (inactive)
O=C(NCC1COc2ccccc2O1)c1ccccc1 (stereo not given) | 79 | 95% (inactive) | 79% (inactive) | 113% (inactive) | 92.9% (inactive) | 2.58% (inactive) | 90.4 | 92.9 | -4.27% (inactive) | 0.33% (inactive)
Cc1nnc2n(Cc3ccccc3)c(=O)c3c4c(sc3n12)COC(C(C)C)C4 (stereo not given) | 124 | 69% (inactive) | 124% (inactive) | 82.5% (inactive) | 76.2% (inactive) | 17% (inactive) | 59.2 | 76.2 | -7.6% (inactive) | 11.9% (inactive)
COC(=O)c1cc(Br)c(=O)n(-c2ccc(OC)cc2)c1 | 96.5 | 93.5% (inactive) | 96.5% (inactive) | 100% (inactive) | 94.5% (inactive) | 7.62% (inactive) | 86.8 | 94.5 | -2.8% (inactive) | 0.65% (inactive)
C=CCOc1ccc(/C(O)=C2\C(=O)C(=O)N(CCOC)C2c2cccnc2)cc1 (stereo not given) | 99 | 94.5% (inactive) | 99% (inactive) | 107% (inactive) | 103% (inactive) | 14.8% (inactive) | 88.4 | 103 | -6.89% (inactive) | 1.17% (inactive)
CCOC(=O)N1CCN(C(=O)CSc2ncnc3ccccc23)CC1 | 92 | 96% (inactive) | 92% (inactive) | 87.2% (inactive) | 89.1% (inactive) | 14.9% (inactive) | 74.1 | 89.1 | -1.33% (inactive) | 0.33% (inactive)
COC(=O)c1sc(N)c(C(=O)OC)c1CSc1nc2sc3c(c2c(=O)n1C)CCC3 | 88 | 103% (inactive) | 88% (inactive) | 81.5% (inactive) | 62.3% (inactive) | 8.74% (inactive) | 53.5 | 62.3 | -2.84% (inactive) | 2.62% (inactive)
COc1ccc(CN2CC(C(=O)NCc3ccccn3)CC2=O)cc1 (stereo not given) | 92.5 | 104% (inactive) | 92.5% (inactive) | 101% (inactive) | 105% (inactive) | 9.59% (inactive) | 95.1 | 105 | -5% (inactive) | -4.03% (inactive)
CCc1nnc(NC(=O)CSc2nnc(CSc3nc(C)cc(C)n3)n2CC)s1 | 100 | 116% (inactive) | 100% (inactive) | 84.1% (inactive) | 88.7% (inactive) | 1.79% (inactive) | 86.9 | 88.7 | 0.77% (inactive) | 22.5% (inactive)
